The source made the active and inactive calls.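 How the source made its calls: active means mean IC50 at or below 20 µM in a cell killing test; inactive means the rest.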

The test system of the experiment is CHO-XBP1 cytotoxicity, ATPlite luminescence, 6 h. Briefly: cytotoxicity in CHO-XBP1 reporter cells, SAR follow-up, cytotoxicity control for UPR apoptotic arm activator project, cell-based, 6 h exposure, ATPlite luminescence (AID 588570). In short, it runs like this: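 Test system: CHO-XBP1 cells / Technique: ATP-based luminescence with ATPLite 1-Step reagent / Medium: F12 plus 10% FBS / Doses: dose-response series, DMSO ≤1% / Incubation: 16-18 h attachment, 6 h exposure, 37 °C, 5% CO2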
On the technique in general: ATP-based viability assays read luminescence as a measure of living cells.
Consider `O=C(Nc1nc2cc(F)cc(F)c2s1)c1ccccn1`, for which the IC50 was 9.35 µM.

For `O=C(Nc1nc2ccc(F)cc2s1)c1ccccn1`, the half-maximal inhibitory concentration (IC50) was 4.78 µM.

On to `O=C(Nc1ccc(S(=O)(=O)N2CCCCC2)cc1)c1ccc([N+](=O)[O-])o1`, for which the IC50 was > 80 µM (inactive).

Turning to `O=C(Nc1nc2ccc(Cl)cc2s1)c1ccccn1`, the half-maximal inhibitory concentration (IC50) is 3.81 µM.

For `O=C(Nc1ccc(S(=O)(=O)N2CCC(O)CC2)cc1)c1ccc([N+](=O)[O-])o1`, the IC50 is > 80 µM (inactive).

As for `O=C(Nc1ccc(S(=O)(=O)N2CCC(F)CC2)cc1)c1ccc([N+](=O)[O-])o1`, the IC50 is > 80 µM (inactive).

For `Cc1cc(C)c2nc(NC(=O)c3ccccn3)sc2c1`, the IC50 was 15.2 µM.

With `O=C(Nc1ccc(S(=O)(=O)N2CCCC2)cc1)c1ccc([N+](=O)[O-])o1`, the IC50 is 74.6 µM (inactive).

In the case of `O=C(Nc1nc2cccc(F)c2s1)c1ccccn1`, the IC50 is 7.08 µM.

Consider `O=C(Nc1nc2ccc(C(F)(F)F)cc2s1)c1ccccn1`, for which the IC50 is 4.62 µM.

Consider `CC(C)(C)C1CCN(S(=O)(=O)c2ccc(NC(=O)c3ccc([N+](=O)[O-])o3)cc2)CC1`, for which the IC50 is > 80 µM (inactive).

As for `O=C(Nc1ccc(S(=O)(=O)N2CCOCC2)cc1)c1ccc([N+](=O)[O-])s1`, the IC50 is > 80 µM (inactive).

On to `O=C(Nc1nc2cc(F)ccc2s1)c1ccccn1`, for which the IC50 is 2.62 µM.

For `O=C(Nc1nc2ccc(F)c(F)c2s1)c1ccccn1`, the concentration for half-maximal inhibition (IC50) was 14 µM.

For the compound `O=C(Nc1nc2cc(F)c(F)cc2s1)c1ccccn1`, the IC50 was 5.1 µM.

As for `O=C(Nc1nc2c(F)ccc(F)c2s1)c1ccccn1`, the IC50 is 32.3 µM (inactive).

For `O=C(Nc1ccc(S(=O)(=O)N2CCC3(CCCCC3)CC2)cc1)c1ccc([N+](=O)[O-])o1`, the IC50 is > 80 µM (inactive).

In the case of `O=C(Nc1nc2c(F)cc(F)cc2s1)c1ccccn1`, the IC50 is 10.7 µM.

As to `O=C(Nc1ccc(S(=O)(=O)N2CCNCC2)cc1)c1ccc([N+](=O)[O-])o1`, the IC50 was > 80 µM (inactive).

Consider `CC1CCN(S(=O)(=O)c2ccc(NC(=O)c3ccc([N+](=O)[O-])o3)cc2)CC1`, for which the IC50 is > 80 µM (inactive).

For the compound `O=C(Nc1ccc(S(=O)(=O)C2CCCCC2)cc1)c1ccc([N+](=O)[O-])o1`, the IC50 was > 80 µM (inactive).

In the case of `O=C(Nc1ccc(S(=O)(=O)C2CCOCC2)cc1)c1ccc([N+](=O)[O-])o1`, the IC50 is > 80 µM (inactive).

Regarding `CC1(C)CCN(S(=O)(=O)c2ccc(NC(=O)c3ccc([N+](=O)[O-])o3)cc2)CC1`, the IC50 was > 80 µM (inactive).

For the compound `O=C(Nc1ccc(S(=O)(=O)N2CCC(Cl)CC2)cc1)c1ccc([N+](=O)[O-])o1`, the IC50 is > 80 µM (inactive).

Regarding `O=C(Nc1nc2c(Cl)cc(Cl)cc2s1)c1ccccn1`, the IC50 was > 80 µM (inactive).

Regarding `O=C(Nc1ccc(S(=O)(=O)N2CCOCC2)cc1)c1ccc([N+](=O)[O-])o1`, the IC50 is > 80 µM (inactive).

For the compound `O=C(Nc1nc2c(F)cccc2s1)c1ccccn1`, the IC50 was 4.11 µM.

Regarding `CC1CN(S(=O)(=O)c2ccc(NC(=O)c3ccc([N+](=O)[O-])o3)cc2)CC(C)O1` (stereo not given), the IC50 is > 80 µM (inactive).

Take `O=C(Nc1nc2c(F)c(F)ccc2s1)c1ccccn1`: the half-maximal inhibitory concentration (IC50) was 4.29 µM.

Turning to `O=C(Nc1ccc(S(=O)(=O)c2ccccc2)cc1)c1ccc([N+](=O)[O-])o1`, the IC50 was > 80 µM (inactive).

As a reminder, the IC50 is the midpoint of a concentration-inhibition curve.

Values taken from PubChem BioAssay AID588570 (Sanford-Burnham Center for Chemical Genomics, 2011).
